Reference: PubChem BioAssay
Active and inactive are the calls of the source.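 The calls were made as follows, unless noted: active = fluorescence slope after compound addition differing from the mean of all tested samples at 99.7% confidence, mostly higher but some lower; inactive = the rest.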

Columns and labels:
[1] = inhibitors of TNFa-induced NFkB p65 translocation, primary screen, imaging, HUVEC, MLSMR starter and 10KST1 sets (AID 438;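 active = inhibition above 20% together with a positive visual image hit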;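 also: compound added about 3h40 before a 20 min TNFalpha stimulation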;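 as to inhibition: signal is the nuclear over cytoplasmic p65 intensity ratio per well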); details: HUVEC TNFa-induced p65 nuclear translocation; cell count: measured here: nuclei count (cytotoxicity indicator), at 2.08 µM; inhibition: at 2 µM, stronger effect = higher value, 0% TNFa-plus-vehicle, 100% no-TNFa wells
[2] = inhibitors of mutant huntingtin aggregation, primary screen, imaging, exon1htt(103Q)mCFP cells, high-content imaging (AID 483;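 active = visual image review flags a hit and inhibition of aggregation exceeds 20%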;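 also: compound exposure lasted 3 days before fixation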;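 as to nuclei count: percent of the per-plate median nuclei count of sample wells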); details: exon1htt(103Q)mCFP cell line, aggregate imaging, at 2 µM; inhibition of aggregation: stronger effect = higher value; nuclei count: measured here: cell count, toxicity
[3] = inhibitors of E-selectin induction by TNFa, primary screen, imaging, HUVEC, immunofluorescence, MLSMR starter and 10KST1 sets (AID 487;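 active = visually confirmed hit in the image check and inhibition above 20%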;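 as to inhibition: signal is fraction of cell area covered by stained E-selectin grains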;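 as to nuclei count: 100% = median nuclei count of all wells on the same plate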); details: HUVEC TNFalpha-induced E-selectin immunofluorescence imaging, at 2 µM; inhibition: stronger effect = higher value; nuclei count: measured here: cell number, toxicity
[4] = target: Voltage-gated potassium channel subunit beta-2 (Rattus norvegicus) (UniProt P62483); assay: KvBeta enzyme negative modulators, primary screen, biochemical, NADPH fluorescence (AID 622;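 active = fluorescence slope higher than the sample average by over 3 SD, cut at about -0.22 in these data, passing the limit was not always enough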;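 also: slope of raw intensity against log time taken from 70 to 1610 s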); details: recombinant KvBeta, 4-cyanobenzaldehyde reduction, at 10 µM, stronger effect = higher value
Voltage-gated potassium channel subunit beta-2 (Rattus norvegicus), sequence (P62483 whole entry, looked up): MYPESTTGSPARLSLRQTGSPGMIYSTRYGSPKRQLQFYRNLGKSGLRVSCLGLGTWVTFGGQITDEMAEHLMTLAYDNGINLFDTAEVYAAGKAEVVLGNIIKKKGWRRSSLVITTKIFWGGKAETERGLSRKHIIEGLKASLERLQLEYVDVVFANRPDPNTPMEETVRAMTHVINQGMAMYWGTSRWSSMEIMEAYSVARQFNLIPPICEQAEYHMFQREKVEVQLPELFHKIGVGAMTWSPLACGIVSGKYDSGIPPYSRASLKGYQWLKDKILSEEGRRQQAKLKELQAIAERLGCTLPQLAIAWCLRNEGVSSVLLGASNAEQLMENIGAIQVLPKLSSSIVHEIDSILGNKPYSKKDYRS

[5] = target: Voltage-gated potassium channel subunit beta-2 (Rattus norvegicus) (UniProt P62483); assay: KvBeta positive modulators, primary screen, biochemical, NADPH fluorescence (AID 623;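 active = NADPH fluorescence slope more negative than the mean of all samples by about 3 SD, 99.7% confidence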;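 also: fluorescence intensity change per second fitted from 20 to 320 s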); details: Recombinant KvBeta, NADPH fluorescence decrease slope, 10 min; at 10 µM; stronger effect = lower value
[6] = target: Muscarinic acetylcholine receptor M4 (Homo sapiens) (UniProt P08173); assay: compounds altering M4/GIRK thallium flux, either direction, primary screen, M4 allosteric agonist project, cell-based, HEK293 M4/GIRK, BTC-AM (AID 625); details: at 10 µM, actives lie on both sides;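 also: thallium influx through GIRK channels coupled to M4 in HEK293 cells with BTC-AM dye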
Muscarinic acetylcholine receptor M4 (Homo sapiens), sequence (P08173 whole entry, looked up): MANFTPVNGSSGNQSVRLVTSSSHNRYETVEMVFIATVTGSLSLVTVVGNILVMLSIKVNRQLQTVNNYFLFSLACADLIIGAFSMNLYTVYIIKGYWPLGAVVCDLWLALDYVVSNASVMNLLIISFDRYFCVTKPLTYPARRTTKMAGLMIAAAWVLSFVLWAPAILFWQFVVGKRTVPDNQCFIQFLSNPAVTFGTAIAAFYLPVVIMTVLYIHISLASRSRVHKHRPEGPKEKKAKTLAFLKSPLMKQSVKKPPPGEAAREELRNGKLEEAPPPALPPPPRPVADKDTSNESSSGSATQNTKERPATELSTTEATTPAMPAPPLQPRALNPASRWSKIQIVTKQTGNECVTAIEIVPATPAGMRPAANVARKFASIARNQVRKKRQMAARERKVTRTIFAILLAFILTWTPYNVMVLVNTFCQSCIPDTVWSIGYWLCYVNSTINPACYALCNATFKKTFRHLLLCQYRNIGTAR
Method in brief: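 assay system = HEK293 cells with M4 receptor and GIRK channels | medium = pH 7.3 thallium assay buffer | doses = 10 µM final, single point | timing = cells overnight at 37 °C, BTC-AM loading 1 h, reads 2 min total | signal = BTC-AM fluorescence, 1 Hz kinetic reads | read-out = post-addition slope, 15–24 s, of baseline-normalized fluorescence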

[7] = inhibitors of Sendai virus-induced IRF3 signaling, primary screen, TLR/RLR signaling modifier project, cell-based, Sendai virus stimulus, luciferase, 10K MLSCN set (AID 602276;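 active = inhibition at or above 50% at 10 µM; inactive = inhibition below 50%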;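 also: firefly luciferase from ISG56 promoter only with Renilla not read in this screen; 0% = Sendai virus plus DMSO and 100% = medium plus DMSO without virus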); details: HEK293 RL24 IRF3 luciferase reporter, at 10 µM, stronger effect = higher value
[8] = inhibitors of poly I:C-induced TLR3 signaling, primary screen, cell-based, poly I:C stimulus, luciferase, 10K MLSCN set (AID 602277;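 active = inhibition of the reporter signal at or above 50%; inactive = inhibition below 50%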); details: HEK293-TLR3 RL24 IRF3 luciferase reporter, at 10 µM, stronger effect = higher value

| Compound | cell count [1] | inhibition [1] | inhibition of aggregation [2] | nuclei count [2] [%] | inhibition [3] | nuclei count [3] [%] | fluorescence slope [4] | NADPH fluorescence slope [5] | fluorescence slope [6] | inhibition [7] | inhibition [8] |
| --- | --- | --- | --- | --- | --- | --- | --- | --- | --- | --- | --- |
| Cc1ccc(Nc2cc(C)nc3nnnn23)cc1 | 415 | 0.6% (inactive) | 1.1% (inactive) | 100 | 29.5% (inactive) | 92.2 | -0.559 (inactive) | -6.9e-05 (inactive) | 0.00637 (inactive) | 7.18% (inactive) | 6.33% (inactive) |
| CCc1ncc(C(O)c2cccc(OC)c2OC)n1C (stereo not drawn) | 335 | 2.8% (inactive) | 7.4% (inactive) | 96.1 | 17.7% (inactive) | 126 | -0.451 (inactive) | -2.7e-05 (inactive) | 0.00484 (inactive) | 23.2% (inactive) | 24% (inactive) |
| O=C(Nc1ccc(N2CCCC2=O)cc1)c1cccc(F)c1 | 226 | -5.9% (inactive) | 15.3% (inactive) | 90.3 | -11.4% (inactive) | 71.5 | -0.461 (inactive) | 2e-05 (inactive) | 0.00447 (inactive) | -49% (inactive) | -122% (inactive) |
| Cc1cccn2cc(-c3ccccc3)nc12 | 394 | 1.7% (inactive) | -5.2% (inactive) | 103 | -36.2% (inactive) | 89.3 | -0.557 (inactive) | -1.4e-05 (inactive) | 0.00519 (inactive) | 2.94% (inactive) | -39.3% (inactive) |
| CC(C)c1ccc(S(=O)(=O)N2CCN(C(=O)c3cccc(F)c3)CC2)cc1 | 363 | 4.2% (inactive) | 17% (inactive) | 100 | -70.8% (inactive) | 118 | -0.525 (inactive) | 0.000166 (inactive) | 0.00667 (inactive) | 14.9% (inactive) | 17% (inactive) |
| CCOC(=O)c1sc(N2C(=O)C(O)=C(C(=O)c3ccco3)C2c2ccccc2)nc1C (stereo not drawn) | 425 | 2.8% (inactive) | 9.3% (inactive) | 102 | -43.5% (inactive) | 97.4 | -0.37 (inactive) | -5.7e-05 (inactive) | 0.00663 (inactive) | 6.84% (inactive) | -6.96% (inactive) |
| Cn1c(=O)c2c(nc(N3CCCCC3)n2CCSc2nc3ccccc3o2)n(C)c1=O | 248 | -3.6% (inactive) | 2.8% (inactive) | 71.3 | 28.4% (inactive) | 94.2 | -0.451 (inactive) | 4.5e-05 (inactive) | 0.00597 (inactive) | -13.5% (inactive) | -11.3% (inactive) |
| O=C(COc1ccccc1)NCCSCc1ccco1 | 599 | -59.2% (inactive) | -13.8% (inactive) | 115 | -71.2% (inactive) | 116 | -0.271 (inactive) | -2e-05 (inactive) | 0.00726 (inactive) | -1.72% (inactive) | -10.5% (inactive) |
| COCCCNC(=O)c1ccc2c(c1)OCO2 | 391 | 1.4% (inactive) | 0.6% (inactive) | 107 | -36.4% (inactive) | 108 | -0.567 (inactive) | -9.1e-05 (inactive) | 0.00354 (inactive) | -10.8% (inactive) | -37.6% (inactive) |
| Cc1nnc(SCC(=O)Nc2ccc3c(c2)OCCO3)n1CC1CCCO1 (stereo not drawn) | 662 | -5% (inactive) | -0.8% (inactive) | 105 | -39.4% (inactive) | 114 | -0.341 (inactive) | -5.6e-05 (inactive) | 0.00537 (inactive) | 14.8% (inactive) | 7.29% (inactive) |
| CCCCC(CC)C(=O)Nc1ccc(Cl)cn1 (stereo not drawn) | 461 | 8.5% (inactive) | 4.5% (inactive) | 102 | -29.4% (inactive) | 117 | -0.377 (inactive) | -7.8e-05 (inactive) | 0.00769 (inactive) | 13.3% (inactive) | 17.2% (inactive) |
| CCn1nc(C(=O)OCC(=O)c2cc(C)n(Cc3cccs3)c2C)c2ccccc2c1=O | 381 | -2.1% (inactive) | 25.7% (inactive) | 90.2 | -97.8% (inactive) | 113 | -0.556 (inactive) | 0.000162 (inactive) | 0.00739 (inactive) | 19.8% (inactive) | 7.59% (inactive) |
| COc1ccccc1-c1nnc2sc(-c3ccc(N(C)C)cc3)nn12 | 695 | -11.2% (inactive) | -34.9% (inactive) | 1.9 | -217% (inactive) | 107 | -0.517 (inactive) | 1.2e-05 (inactive) | 0.00532 (inactive) | 37.1% (inactive) | 87.1% (active) |
| Nc1nonc1-c1noc(CCCCCN2C(=O)c3ccccc3C2=O)n1 | 221 | 6.9% (inactive) | -10.5% (inactive) | 91 | 9.5% (inactive) | 88 | -0.522 (inactive) | -2.2e-05 (inactive) | 0.00407 (inactive) | -4.73% (inactive) | -15.6% (inactive) |
| O=C(CN1CCN(c2ncc(C(F)(F)F)cc2Cl)CC1)Nc1ccc2c(c1)OCO2 | 407 | -5.7% (inactive) | 4.8% (inactive) | 106 | -11.6% (inactive) | 104 | -0.559 (inactive) | -4.3e-05 (inactive) | 0.00584 (inactive) | 7.72% (inactive) | 11.6% (inactive) |
| Cc1ccccc1CN1CCNC1=O | 624 | 40.3% (active) | 7% (inactive) | 88.7 | -69.6% (inactive) | 138 | -0.558 (inactive) | -4e-05 (inactive) | 0.00621 (inactive) | 23.3% (inactive) | 26.8% (inactive) |
| Cc1ccc(S(=O)(=O)NCCCCC(NC(=O)OC(C)(C)C)C(=O)O)cc1 (stereo not drawn) (tested in a mixture with another compound) | 631 | 1.1% (inactive) | 5.6% (inactive) | 99.5 | 34.4% (inactive) | 95.6 | -0.6 (inactive) | -3.1e-06 (inactive) | 0.00344 (inactive) | 15.2% (inactive) | 13.1% (inactive) |
| O=C(Nc1ccc(F)cc1)c1cccc2c1C(=O)N(Cc1ccccn1)C2 | 811 | 2.1% (inactive) | 4.1% (inactive) | 98.1 | -108% (inactive) | 126 | -0.576 (inactive) | -3e-05 (inactive) | 0.00591 (inactive) | 0.0917% (inactive) | -22.2% (inactive) |
| CCc1nc(C)c(-c2ccccc2)c(=O)[nH]1 | 211 | 0.8% (inactive) | 5.5% (inactive) | 97.2 | -99.3% (inactive) | 102 | -0.567 (inactive) | -7.1e-06 (inactive) | 0.00452 (inactive) | -0.853% (inactive) | 3.2% (inactive) |
| COC(=O)Cn1cnc2c(nnn2-c2ccc(C)cc2)c1=O | 257 | 8.9% (inactive) | -6.9% (inactive) | 100 | -78.1% (inactive) | 106 | -0.287 (inactive) | -3.1e-05 (inactive) | 0.00635 (inactive) | -7.22% (inactive) | 1.35% (inactive) |
| Cc1cc(NC(=O)CSc2ccc3nnc(-c4cccc(F)c4)n3n2)no1 | 619 | -13.6% (inactive) | 10.1% (inactive) | 125 | -55.4% (inactive) | 107 | -0.266 (inactive) | 1e-08 (inactive) | 0.00544 (inactive) | -1.23% (inactive) | -7.4% (inactive) |
| Cn1c(=O)c(C(=S)NC(=O)C2CC2)c(N)n(Cc2ccccc2)c1=O | 381 | -8% (inactive) | 14.6% (inactive) | 111 | -77.3% (inactive) | 141 | -0.48 (inactive) | -3.3e-05 (inactive) | 0.00619 (inactive) | 10.8% (inactive) | 14.5% (inactive) |
| CCOc1ccc(-n2cc(C(=O)Nc3cccc(C)n3)c3cc(OC)c(OC)cc3c2=O)cc1 | 395 | 5.1% (inactive) | 20.8% (inactive) | 82.4 | -8% (inactive) | 94 | -0.414 (inactive) | -0.000102 (inactive) | 0.0107 (inactive) | 13.3% (inactive) | 25.9% (inactive) |
| COc1ccccc1-c1coc2c(CN3CCN(CCO)CC3)c(O)ccc2c1=O | 615 | -0.2% (inactive) | -9.4% (inactive) | 102 | -16% (inactive) | 105 | -0.027 (active) | 5.8e-06 (inactive) | 0.0043 (inactive) | 12.9% (inactive) | 5.54% (inactive) |
| CCOc1cccc(OCCOCCN2CCCC2)c1 | 802 | 0.5% (inactive) | 2.1% (inactive) | 79.5 | -29.7% (inactive) | 103 | -0.229 (inactive) | -1.9e-05 (inactive) | 0.00581 (inactive) | 14.6% (inactive) | 13.2% (inactive) |
| O=C1CN(c2ccccc2F)C(=O)CN1c1ccccc1F | 330 | -2.3% (inactive) | -2.1% (inactive) | 97.5 | -61.6% (inactive) | 89.8 | -0.476 (inactive) | -3.1e-05 (inactive) | 0.00583 (inactive) | 14.9% (inactive) | 14.3% (inactive) |
| CCNc1oc(COc2cccc(C)c2)nc1C#N | 791 | -2.1% (inactive) | 15.8% (inactive) | 114 | -14.2% (inactive) | 111 | -0.57 (inactive) | -5e-05 (inactive) | 0.00641 (inactive) | -43.9% (inactive) | -83.4% (inactive) |
| C/C(=C\c1cc(C(=O)O)c(C)o1)CO | 417 | 5.1% (inactive) | 4.9% (inactive) | 94.9 | 39.5% (inactive) | 103 | -0.431 (inactive) | -0.00049 (inactive) | 0.00423 (inactive) | -6.67% (inactive) | -4.63% (inactive) |
